In data set [1] the test system is Hepatitis C virus. Description: Antiviral activity in HCV 2a JFH1 infected in HUH 7-lunet cells after 3 days by Dual-Glo luciferase assay. To be noted: subtype 2a JFH1, Huh-7, 72 h. Type of data set: functional, cell-based, Hepacivirus hominis. A digest of the protocol: (§1)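 Multiplex replicon assay in HUH 7-lunet cells carrying a genotype 1b replicon (I389luc-ubi-neo/NS3-3′/ET) or a 2a JFH-1 replicon (2aLucNeo-25). Cells kept in DMEM with GlutaMAX, 10% non-heat-inactivated FBS, 1 mg/mL G-418 and nonessential amino acids. 1600 cells/well (384-well) given serial dilutions. After three days, Renilla luciferase read by Dual-Glo.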

Data set [2] in a line: Inhibition of PI4K3alpha (unknown origin) assessed as hydrolysis of ATP for 60 mins by ADP-Glo kinase assay. Set-up: species or system Homo sapiens. Summed up: (§2)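 ADP-Glo lipid kinase assay, 5 μL. Final enzyme: PI4K IIIβ 4 ng/μL, IIIα 2 ng/μL, IIα 2 ng/μL. Substrate PI/PS 50 μM, ATP 100 μM final. Inhibitors from 10 mM DMSO stocks. Run 60 min at 25 °C, ADP by luminescence.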
In general terms: ADP-Glo turns the ADP formed in a reaction into a luminescent signal.

The target in data set [3] is Phosphatidylinositol 4-kinase type 2-alpha (Homo sapiens, UniProt Q9BTU6). Nature of the data set: Inhibition of PI4K2alpha (unknown origin) assessed as hydrolysis of ATP for 60 mins by ADP-Glo kinase assay. Summed up:
as §2

Data set [4] concerns Hepatitis C virus. Description: Antiviral activity in HCV 1b infected in HUH 7-lunet cells after 3 days by Dual-Glo luciferase assay. Type of data set: functional, cell-based, Hepacivirus hominis. To be noted: genotype 1b, Huh-7, 72 h. Summed up:
as §1

Data set [5] in a line: Cytotoxicity against human HeLa cells. Type of data set: cell-based.
In data set [6] the test system is Coxsackievirus B3. Nature of the data set: Anticoxsackie activity in CVB3 strain Nancy infected in human HeLa cells assessed as inhibition of virus-induced cytopathic effect after 4 hrs by XTT assay. Type of data set: functional, cell-based. Conditions: Enterovirus B, 3 days, in the assay text read “after 3 days” for “after 4 hrs”. A digest of the protocol:
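HeLa cells seeded a day ahead (30000/well) in DMEM with L-glutamine, 2% FBS, penicillin/streptomycin. 3-fold serial compound dilutions in triplicate, 1 h preincubation, then CVB3 added at MOI 0.005 IU/cell. Incubated 3 days at 37 °C, 5% CO2. Viability by XTT over 4 h, absorbance of formazan read. EC50 by nonlinear regression of % viability vs log10 concentration.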

The next data set has as its system Human rhinovirus sp. Description: Antirhinovirus activity in HRVM infected in H1-HeLa cells assessed as inhibition of virus-induced cytopathic effect after 3 days by Cell-Titer Glo viability assay. To be noted: 72 h. Type of data set: functional, organism-based. A digest of the protocol:
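H1-HeLa cells in RPMI with 10% heat-inactivated FBS and antibiotics, premixed in batch with HRV1A, HRV14 and HRV16, each at 4× TCID90. Replicate 3-fold serial dilutions in DMSO transferred acoustically (384-well). Incubated three days at 33 °C. Cytopathic effect read as viability by CellTiter-Glo.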
For orientation: Cytopathic effects are the visible damage that an infection or toxin causes in cultured cells.

A short description of data set [7]: Inhibition of PI4K3beta (unknown origin) assessed as hydrolysis of ATP for 60 mins by ADP-Glo kinase assay. Set-up: species or system Homo sapiens. Summed up: as §2
In data set [8] the test system is Coxsackievirus B3. Description: Anticoxsackie activity in CVB3 strain Nancy infected in human HeLa cells assessed as inhibition of virus-induced cytopathic effect after 3 days by XTT assay. Conditions: Enterovirus B.

Chain of Phosphatidylinositol 4-kinase type 2-alpha (Q9BTU6 whole entry): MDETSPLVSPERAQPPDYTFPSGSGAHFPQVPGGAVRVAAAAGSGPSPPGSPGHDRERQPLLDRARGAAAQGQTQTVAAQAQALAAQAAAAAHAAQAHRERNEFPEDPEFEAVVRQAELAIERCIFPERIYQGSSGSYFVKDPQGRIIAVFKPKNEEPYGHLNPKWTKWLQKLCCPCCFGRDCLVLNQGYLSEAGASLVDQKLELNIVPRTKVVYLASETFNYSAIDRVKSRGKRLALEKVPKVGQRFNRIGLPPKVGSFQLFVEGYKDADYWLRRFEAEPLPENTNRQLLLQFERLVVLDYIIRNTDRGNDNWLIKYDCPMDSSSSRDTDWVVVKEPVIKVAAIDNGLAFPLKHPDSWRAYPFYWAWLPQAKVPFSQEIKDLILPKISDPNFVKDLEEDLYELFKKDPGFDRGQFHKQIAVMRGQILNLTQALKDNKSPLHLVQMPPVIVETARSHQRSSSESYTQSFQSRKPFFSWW

What is called EC50 is the concentration giving half of the maximal effect. As usually defined, the IC50 is the concentration that gives 50% inhibition. For orientation: CC50 means the concentration that lowers cell viability or growth by half. A lower CC50 goes with harm at low concentration. On to `COc1ccc(-c2c(C)nc3c(NCCNC(C)=O)cc(Cl)nn23)cc1OC`, for which the EC50 was 31.8 µM in the data set on Hepatitis C virus [1], 0.29 µM in the data set on Hepatitis C virus [4], 0.75 µM in the data set with Coxsackievirus B3 [6] and 1.09 µM with Human rhinovirus sp.. Besides, the figures for the IC50 in [2] and in data set [3] were 82.7 µM and greater than 100 µM, respectively. In data set [5], this compound yielded a CC50 greater than 50 µM.
Turning to `COc1ccc(-c2c(C)nn3c(NCCN4CCOCC4)cc(C)nc23)cc1OC`, the EC50 is greater than 44 µM in the data set with Hepatitis C virus [1], 1.03 µM with Hepatitis C virus [4], 3.38 µM in the data set on Coxsackievirus B3 [6] and 2.5 µM in the data set with Human rhinovirus sp..
Regarding `COc1ccc(-c2c(C)nc3c(NCCN4CCOCC4)ccnn23)cc1OC`, the EC50 with Hepatitis C virus [1] came out at 17.9 µM; with Hepatitis C virus [4] it was 0.37 µM; in the data set with Coxsackievirus B3 [6], 0.5 µM; with Human rhinovirus sp. it was 0.88 µM. For the same compound, the IC50 is 27.5 µM in [2], greater than 100 µM in data set [3] and 0.093 µM in [7]. Moreover, the CC50 in data set [5] is greater than 50 µM.
On to `COc1ccc(-c2c(C)nn3c(NCCNC(=O)C(C)C)cc(C)nc23)cc1OC`, for which the EC50 was greater than 44 µM in the data set with Hepatitis C virus [1], 1.21 µM with Hepatitis C virus [4], 11 µM in the data set with Coxsackievirus B3 [6] and 1.62 µM in the data set on Human rhinovirus sp.. Further, the 50% inhibitory concentration (IC50) was 62.1 µM in [2], greater than 100 µM in data set [3] and 0.12 µM in data set [7]. Besides, the CC50 in data set [5] was greater than 50 µM.
Consider `COc1ccc(-c2c(C)nc3c(N)cc(Cl)nn23)cc1OC`, for which the EC50 in the data set on Hepatitis C virus [1] amounted to 26.5 µM; with Hepatitis C virus [4], 0.21 µM; in the data set on Coxsackievirus B3 [6], 0.023 µM; with Human rhinovirus sp. it was 0.89 µM. Further, the IC50 is greater than 100 µM in data set [2], greater than 100 µM in data set [3] and 0.083 µM in data set [7]. Besides, the CC50 in data set [5] came to 1.75 µM.
Take `C[C@@]1(O)[C@H](O)[C@@H](CO)O[C@H]1n1ccc2c(N)ncnc21` [BETA-2'-C-METHYL-7-DEAZA-ADENOSINE]: the figures for the EC50 with Hepatitis C virus [1], with Hepatitis C virus [4] and with Human rhinovirus sp. were 0.21 µM, 0.21 µM and 5.1 µM, respectively. In [5], this compound displayed a CC50 greater than 50 µM.
For `COc1ccc(-c2c(C)nn3c(NCCNC(C)=O)cc(C)nc23)cc1OC`, the EC50 in the data set with Hepatitis C virus [1] was greater than 44 µM; in the data set on Hepatitis C virus [4], 1.03 µM; in the data set on Coxsackievirus B3 [6], 1.23 µM; in the data set with Human rhinovirus sp., 2.9 µM. The IC50 in data set [2] is 59.5 µM; in data set [3], greater than 100 µM; in data set [7], 0.07 µM. The CC50 in [5] was greater than 50 µM.
Take `CC(=O)NCCNc1cc(Cl)nn2c(-c3ccc(F)c(C=O)c3)c(C)nc12`: the EC50 is 13.6 µM with Hepatitis C virus [1], 5.3 µM with Hepatitis C virus [4], greater than 50 µM in the data set on Coxsackievirus B3 [6] and 24.3 µM in the data set on Human rhinovirus sp.. The IC50 was greater than 100 µM in data set [2], greater than 100 µM in data set [3] and 0.089 µM in [7]. This compound gave a CC50 in data set [5] greater than 50 µM.
`COc1ccc(-c2c(C)nn3c(NCCOC(C)=O)cc(C)nc23)cc1OC`: the EC50 was greater than 44 µM in the data set with Hepatitis C virus [1], 0.96 µM in the data set with Hepatitis C virus [4], 0.86 µM in the data set with Coxsackievirus B3 [6] and 1.38 µM with Human rhinovirus sp.. The IC50 in data set [2] was 29.5 µM; in data set [3], greater than 100 µM; in [7] it was 0.067 µM. Further, the CC50 in data set [5] is greater than 50 µM.
For `COc1ccc(-c2c(C)nc3c(NCCNC(C)=O)ccnn23)cc1OC`, the EC50 with Hepatitis C virus [1] was 27.9 µM; in the data set on Hepatitis C virus [4] it was 0.36 µM; in the data set with Coxsackievirus B3 [6], 0.28 µM; in the data set on Human rhinovirus sp. it was 2.9 µM. Besides, the results for the IC50 in data set [2], in data set [3] and in data set [7] were 33.7 µM, greater than 100 µM and 0.092 µM, respectively. In addition, the CC50 in data set [5] is greater than 50 µM.
Regarding `COc1ccc(-c2c(C)nn3c(NCCNS(C)(=O)=O)cc(C)nc23)cc1OC`, the EC50 in the data set with Hepatitis C virus [1] worked out at 42.5 µM; in the data set on Hepatitis C virus [4] it was 0.91 µM; with Coxsackievirus B3 [8], 1.43 µM; with Human rhinovirus sp., 3 µM. In addition, the IC50 in data set [2] is 29.3 µM; in data set [3], greater than 100 µM; in [7] it was 0.12 µM. In [5], this compound had a CC50 greater than 50 µM.
